Assay results from paper PMC6980747 (Cell chemical biology, 2019).

Key:
[1] = tested on: AKT1, AKT2, AKT3 in MDA-MB-468 cells; assay: Immunoblot of AKT isoform degradation in MDA-MB-468 cells; format: cell-based
ZR-75-1 cells = assay: Growth rate inhibition; format: cell-based; settings: ZR-75-1, 72-hour treatment
[2] = tested on: pPRAS40 in T47D and MDA-MB-468 cells; assay: Time course and washout immunoblots of pPRAS40; format: cell-based; settings: for pPRAS40 levels over time: 250 nM, T47D and MDA-MB-468, continuous treatment; for pPRAS40 levels after washout: 12 hours treatment with 250 nM, then washout
[3] = tested on: pPRAS40, pGSK3β, pS6 in T47D cells; assay: Immunoblot of downstream AKT signaling in T47D cells; format: cell-based; settings: 24 hours
[4] = tested on: Ikaros (IKZF1) and Aiolos (IKZF3); assay: Immunoblot of Ikaros and Aiolos degradation; format: cell-based; settings: 24 hours of drug treatment
Summary of the method: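 Cells were seeded at 250,000/mL (T47D at 200,000/mL) in RPMI or DMEM with 10% serum, left overnight, then given test compound. They were lysed 15 min in RIPA (pH 7.5) with 0.1% SDS, phosphatase and protease inhibitors, cleared at 14,000 rpm for 10 min at 4°C, and protein-normalized. Lysates went through SDS-PAGE and nitrocellulose transfer, milk block, primary antibodies at 4°C overnight, and fluorescent secondaries 1 h RT. Imaging was on a LI-COR Odyssey.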

PKG1 = PKG1 (Homo sapiens, UniProt Q13976); assay: Z'-LYTE kinase assay, PKG1; format: biochemical
Chain of PKG1 (Q13976 whole entry, canonical isoform): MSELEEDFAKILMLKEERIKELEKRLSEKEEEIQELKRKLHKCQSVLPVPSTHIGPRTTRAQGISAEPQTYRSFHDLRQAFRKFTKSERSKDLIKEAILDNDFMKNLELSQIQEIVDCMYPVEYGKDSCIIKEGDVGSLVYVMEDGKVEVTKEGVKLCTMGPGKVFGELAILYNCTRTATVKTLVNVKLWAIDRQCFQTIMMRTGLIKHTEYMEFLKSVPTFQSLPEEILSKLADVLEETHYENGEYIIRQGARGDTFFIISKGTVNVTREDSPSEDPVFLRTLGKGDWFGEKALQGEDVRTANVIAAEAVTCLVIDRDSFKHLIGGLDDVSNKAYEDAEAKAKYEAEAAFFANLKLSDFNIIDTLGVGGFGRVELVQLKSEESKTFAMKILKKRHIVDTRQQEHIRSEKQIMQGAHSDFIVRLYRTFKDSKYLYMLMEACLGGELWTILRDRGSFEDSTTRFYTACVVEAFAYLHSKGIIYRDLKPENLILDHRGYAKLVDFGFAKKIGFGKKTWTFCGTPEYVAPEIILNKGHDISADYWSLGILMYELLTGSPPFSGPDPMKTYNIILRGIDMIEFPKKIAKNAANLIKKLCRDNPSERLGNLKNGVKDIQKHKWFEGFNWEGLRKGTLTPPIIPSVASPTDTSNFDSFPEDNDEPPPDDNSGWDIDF

[5] = tested on: AKT isoforms in T47D cells; assay: Immunoblot of AKT degradation in T47D cells; format: cell-based; settings: 24-hour treatment, 250 nM
AKT3 = AKT3 (Homo sapiens, UniProt Q9Y243); assay: Z'-LYTE FRET-based kinase inhibition assay, AKT3; format: biochemical
Chain of AKT3 (Q9Y243 whole entry): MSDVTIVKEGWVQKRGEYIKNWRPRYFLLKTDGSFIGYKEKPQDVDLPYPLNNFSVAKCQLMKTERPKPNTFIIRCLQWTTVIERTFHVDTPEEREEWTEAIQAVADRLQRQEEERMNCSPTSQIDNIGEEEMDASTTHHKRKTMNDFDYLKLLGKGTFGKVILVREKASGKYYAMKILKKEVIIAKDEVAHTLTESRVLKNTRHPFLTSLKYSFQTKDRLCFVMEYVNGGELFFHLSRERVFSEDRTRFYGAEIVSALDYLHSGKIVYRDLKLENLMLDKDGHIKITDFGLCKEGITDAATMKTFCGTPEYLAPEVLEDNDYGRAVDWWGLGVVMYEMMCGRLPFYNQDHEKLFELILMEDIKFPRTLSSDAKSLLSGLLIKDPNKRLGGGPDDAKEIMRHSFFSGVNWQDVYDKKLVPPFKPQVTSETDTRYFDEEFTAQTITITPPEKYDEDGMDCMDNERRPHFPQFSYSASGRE

[6] = tested on: MDA-MB-468 and HCC1937 cells; assay: Growth rate inhibition; format: cell-based; settings: MDA-MB-468 and HCC1937, 72-hour treatment
S6K1 [7] = target: T1, S6K1 (Homo sapiens, UniProt P23443); assay: Z'-LYTE kinase assay, S6K1; format: biochemical
T1 sequence (P23443 whole entry): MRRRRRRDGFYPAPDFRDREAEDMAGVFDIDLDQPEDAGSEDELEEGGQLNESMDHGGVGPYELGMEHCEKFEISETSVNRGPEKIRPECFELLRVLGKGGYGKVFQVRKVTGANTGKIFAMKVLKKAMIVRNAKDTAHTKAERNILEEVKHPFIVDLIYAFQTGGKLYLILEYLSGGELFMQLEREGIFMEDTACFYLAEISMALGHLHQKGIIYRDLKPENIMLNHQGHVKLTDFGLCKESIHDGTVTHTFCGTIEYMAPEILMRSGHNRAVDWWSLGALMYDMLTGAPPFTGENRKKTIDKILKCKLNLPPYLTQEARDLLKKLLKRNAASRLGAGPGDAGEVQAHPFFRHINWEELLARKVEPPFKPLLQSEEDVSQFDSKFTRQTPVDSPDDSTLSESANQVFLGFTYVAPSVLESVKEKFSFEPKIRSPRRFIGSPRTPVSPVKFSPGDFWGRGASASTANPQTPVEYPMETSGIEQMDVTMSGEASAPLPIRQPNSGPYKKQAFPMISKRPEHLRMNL

AKT2 = AKT2 (Homo sapiens, UniProt P31751); assay: Z'-LYTE FRET-based kinase inhibition assay, AKT2; format: biochemical
Chain of AKT2 (P31751 whole entry): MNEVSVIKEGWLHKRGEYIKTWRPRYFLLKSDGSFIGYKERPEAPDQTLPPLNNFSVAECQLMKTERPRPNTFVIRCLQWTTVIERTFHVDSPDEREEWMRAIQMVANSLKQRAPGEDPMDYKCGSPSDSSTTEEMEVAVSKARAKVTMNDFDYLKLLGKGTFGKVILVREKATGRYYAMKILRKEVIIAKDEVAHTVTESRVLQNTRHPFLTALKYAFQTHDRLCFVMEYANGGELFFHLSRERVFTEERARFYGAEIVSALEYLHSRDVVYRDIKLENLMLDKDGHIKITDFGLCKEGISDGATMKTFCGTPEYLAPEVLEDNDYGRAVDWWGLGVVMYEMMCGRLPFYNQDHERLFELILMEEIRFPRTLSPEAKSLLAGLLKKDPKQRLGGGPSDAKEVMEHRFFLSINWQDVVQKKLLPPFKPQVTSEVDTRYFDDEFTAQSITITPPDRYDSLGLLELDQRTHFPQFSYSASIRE

MOLT4 cells proteome = assay: TMT quantitative mass spectrometry proteomics in MOLT4 cells; format: cell-based, human; settings: MOLT4, 250 nM, 4 hours, vs DMSO
AKT1 = AKT1 (Homo sapiens, UniProt P31749); assay: Z'-LYTE FRET-based kinase inhibition assay, AKT1; format: biochemical
Chain of AKT1 (P31749 whole entry): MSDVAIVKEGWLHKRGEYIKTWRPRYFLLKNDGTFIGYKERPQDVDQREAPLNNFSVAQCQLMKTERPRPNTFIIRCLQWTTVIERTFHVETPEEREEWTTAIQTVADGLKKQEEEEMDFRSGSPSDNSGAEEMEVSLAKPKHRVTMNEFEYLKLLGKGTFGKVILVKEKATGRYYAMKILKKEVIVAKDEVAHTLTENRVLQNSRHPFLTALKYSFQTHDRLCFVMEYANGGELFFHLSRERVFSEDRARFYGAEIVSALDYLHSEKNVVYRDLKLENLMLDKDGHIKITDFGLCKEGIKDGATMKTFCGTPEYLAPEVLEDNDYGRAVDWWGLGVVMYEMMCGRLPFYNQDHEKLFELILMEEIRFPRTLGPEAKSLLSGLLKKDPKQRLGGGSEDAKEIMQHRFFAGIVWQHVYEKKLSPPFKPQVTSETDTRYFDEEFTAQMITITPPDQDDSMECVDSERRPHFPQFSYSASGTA

[8] = tested on: AKT in T47D and MDA-MB-468 cells; assay: Time course and washout immunoblots of AKT levels; format: cell-based
S6K1 [9] = target: T1, S6K1; assay: Immunoblot of S6K1 degradation; format: cell-based
RET (V804M) = RET (V804M) (Homo sapiens, UniProt P07949, V804M); assay: LanthaScreen assay, RET; format: biochemical
Chain of RET (V804M) (P07949 29-1114 V804M): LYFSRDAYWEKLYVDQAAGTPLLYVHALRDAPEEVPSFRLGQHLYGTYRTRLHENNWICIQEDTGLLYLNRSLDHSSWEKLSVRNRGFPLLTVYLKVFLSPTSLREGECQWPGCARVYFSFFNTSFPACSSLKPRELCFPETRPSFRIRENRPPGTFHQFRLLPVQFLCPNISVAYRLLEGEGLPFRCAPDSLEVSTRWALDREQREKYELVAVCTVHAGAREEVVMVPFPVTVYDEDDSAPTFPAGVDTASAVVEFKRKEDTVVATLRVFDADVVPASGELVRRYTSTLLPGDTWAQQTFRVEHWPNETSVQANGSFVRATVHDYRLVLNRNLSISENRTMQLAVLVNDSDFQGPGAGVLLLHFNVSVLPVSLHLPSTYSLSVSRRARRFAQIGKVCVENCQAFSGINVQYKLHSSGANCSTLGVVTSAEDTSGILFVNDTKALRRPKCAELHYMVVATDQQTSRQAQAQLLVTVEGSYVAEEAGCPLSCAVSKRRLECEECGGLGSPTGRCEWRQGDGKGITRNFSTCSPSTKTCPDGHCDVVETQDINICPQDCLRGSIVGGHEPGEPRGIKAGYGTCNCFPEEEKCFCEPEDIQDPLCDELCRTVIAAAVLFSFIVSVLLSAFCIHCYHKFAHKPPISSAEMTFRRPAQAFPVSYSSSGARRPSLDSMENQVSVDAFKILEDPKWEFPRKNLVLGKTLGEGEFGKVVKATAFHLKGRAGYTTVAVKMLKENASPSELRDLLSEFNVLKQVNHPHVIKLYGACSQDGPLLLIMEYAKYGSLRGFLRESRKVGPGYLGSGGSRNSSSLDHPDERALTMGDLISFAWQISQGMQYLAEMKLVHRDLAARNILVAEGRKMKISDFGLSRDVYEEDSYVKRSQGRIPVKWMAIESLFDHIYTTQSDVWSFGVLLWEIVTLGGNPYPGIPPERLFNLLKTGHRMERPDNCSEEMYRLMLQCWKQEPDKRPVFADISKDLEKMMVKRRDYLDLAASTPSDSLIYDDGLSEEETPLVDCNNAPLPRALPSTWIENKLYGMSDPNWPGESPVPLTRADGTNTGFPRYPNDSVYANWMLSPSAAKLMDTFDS

[10] = tested on: ZR-75-1, T47D, LNCaP, and MCF-7 cells; assay: Growth rate inhibition; format: cell-based; settings: 72-hour treatment, Figures 3A-D

`C[C@@H]1C[C@@H](O)c2ncnc(N3CCN(C(=O)[C@H](CNCCCCCCCCCCc4cccc5c4CN(C4CCC(=O)N(C)C4=O)C5=O)c4ccc(Cl)cc4)CC3)c21` (stereo partly drawn) [INY-03-112, 3-(4-(10-(((S)-2-(4-chlorophenyl)-3-(4-((5R,7R)-7-hydroxy-5-methyl-6,7-dihydro-5H-cyclopenta[d]pyrimidin-4-yl)piperazin-1-yl)-3-oxopropyl)amino)decyl)-1-oxoisoindolin-2-yl)-1-methylpiperidine-2,6-dione] was tested. Which “AKT isoform degradation” value ([1]; MDA-MB-468, immunoblot) did it give?
Its value is “did not induce potent degradation of any AKT isoform”.

What about the GR50 (ZR-75-1 cells) of the same compound?
The GR50 was 413 nM.

With `CC(C)NC[C@@H](C(=O)N1CCN(c2ncnc3c2[C@H](C)C[C@H]3O)CC1)c1ccc(Cl)cc1` [GDC-0068, ipatasertib, reference compound] as the compound, how does the “pPRAS40 levels over time” value [2] read?
Its value is “less pronounced inhibition of pPRAS40”.

What about the “pPRAS40 levels after washout” value [2] of the same compound?
Its value is “rebound of pPRAS40”.

What about the “dose required to observe comparable effects on pPRAS40, pGSK3β, and pS6” value ([3]; comparable to 250 nM INY-03-041) of the same compound?
The value was “up to 1 μM”.

What about the GR50 (ZR-75-1 cells) of the same compound?
Its GR50 is 229 nM.

What does the source list for `C[C@@H]1C[C@@H](O)c2ncnc(N3CCN(C(=O)[C@H](CNCCCCCCCCCCc4cccc5c4CN(C4CCC(=O)NC4=O)C5=O)c4ccc(Cl)cc4)CC3)c21` (stereo partly drawn) [INY-03-041, 3-(4-(10-(((S)-2-(4-chlorophenyl)-3-(4-((5R,7R)-7-hydroxy-5-methyl-6,7-dihydro-5H-cyclopenta[d]pyrimidin-4-yl)piperazin-1-yl)-3-oxopropyl)amino)decyl)-1-oxoisoindolin-2-yl)piperidine-2,6-dione]?
pPRAS40 levels over time [2]: significantly reduced for up to 96 hours; pPRAS40 levels after washout [2]: potently suppressed levels of pPRAS40 for up to 96 hours after washout; IKZF1 and IKZF3 degradation (immunoblot) [4]: weak IKZF1 and IKZF3 degradation; concentration at which IKZF1 and IKZF3 degradation was seen [4]: ≥ 500 nM; IC50 (PKG1): 33.2 nM; AKT isoform levels after treatment [5]: no detectable levels of all three AKT isoforms; IC50 (AKT3): 3.5 nM; GR50 comparison [6]: no apparent differences in GR50 values between INY-03-041 and INY-03-112; IC50 (S6K1 [7]): 37.3 nM; IC50 (AKT2): 6.8 nM; S6K1 and PKG1 abundance (proteomics) (MOLT4 cells proteome): no downregulation of either kinases was observed; change in protein abundance (proteomics) (MOLT4 cells proteome): significant downregulation of all three AKT isoforms, as well as RNF166; time to partial degradation of all AKT isoforms ([1]; MDA-MB-468, 250 nM): ≤ 4 h; concentration at which diminished AKT degradation (hook effect) was observed ([1]; MDA-MB-468, 12-hour treatment): ≥ 500 nM; IC50 (AKT1): 2 nM; duration of sustained destabilization of all three AKT isoforms ([8]; 250 nM, T47D and MDA-MB-468): at least 96 hours; AKT levels after compound washout ([8]; 12 hours treatment with 250 nM, then washout): no detectable rebound of AKT levels for up to 96 hours; concentration that significantly reduced pPRAS40, pGSK3β, and pS6 levels [3]: 250 nM; GR50 (ZR-75-1 cells): 16 nM; fold increased potency compared to GDC-0068 (GR50) (ZR-75-1 cells): 14 fold; S6K1 degradation (immunoblot) (S6K1 [9]): did not induce S6K1 degradation; IC50 (RET (V804M)): > 10000 nM

With `Nc1cccc2c1CN(C1CCC(=O)NC1=O)C2=O` (centres unmarked) [lenalidomide] as the compound, how does the “anti-proliferative effects” value [10] read?
Its value is “did not have strong anti-proliferative effects”.
